{"data": "Experimental data pooled from the literature", "read-out": "cell growth or viability", "note": "Protocols differ between the studies behind these lines."}
{"SMILES": "CC(=O)c1ccc2cc(S(=O)(=O)Nc3ccccn3)ccc2c1", "cell line": "MDCK", "technique": "neutral red", "time": "48 h", "IC50": "88.8 µM"}
{"SMILES": "Cc1ccc(S(=O)(=O)n2cc(/C=N/NC(=O)c3ccc([N+](=O)[O-])cc3)c3ccccc32)cc1", "cell line": "MCF-10A", "technique": "MTT", "time": "48 h", "IC50": "> 50 µM"}
{"SMILES": "CC(=O)c1ccc2cc(S(=O)(=O)Nc3ccc(F)cc3)ccc2c1", "cell line": "MDCK", "technique": "neutral red", "time": "48 h", "IC50": "93.4 µM"}
{"SMILES": "CC(C)[C@@H]1NC(=O)/C(=C/c2cnc[nH]2)NC1=O", "cell line": "NCI-H446", "technique": "SRB", "IC50": "> 15 µM"}
{"SMILES": "COc1ccc2c(c1)C(=O)C(=O)N2CCn1ncc2c(=O)[nH]cnc21", "cell line": "BALB/3T3 clone A31", "technique": "SRB", "time": "72 h", "IC50": "21.7 mg/L"}
{"SMILES": "NC(=O)c1cnc(NCCc2ccc(O)c(Cl)c2)nc1NCc1ccccc1", "cell line": "JHH7", "technique": "CCK-8", "time": "48 h", "IC50": "1.29 µM"}
{"SMILES": "COc1cccc2c1C(=O)c1c(O)c3c(c(O)c1C2=O)C[C@@](O)(C(=O)CO)C[C@@H]3O[C@H]1C[C@H](N)[C@H](O)[C@H](C)O1", "cell line": "NCI-H446", "time": "96 h", "IC50": "0.0365 µM"}
{"SMILES": "CC(C)[C@@H]1NC(=O)[C@H](Cc2c[nH]cn2)NC1=O", "cell line": "NCI-H446", "technique": "SRB", "IC50": "> 15 µM"}
{"SMILES": "Cc1ccc(S(=O)(=O)n2cc(/C=N/NC(=O)c3cccnc3)c3ccccc32)cc1", "cell line": "MCF-10A", "technique": "MTT", "time": "48 h", "IC50": "> 50 µM"}
{"SMILES": "COc1cc(C2C3=C(COC3=O)N(CCO)c3cc4c(cc32)CCC4)cc(OC)c1OC (stereo not shown)", "cell line": "4T1", "technique": "ATP luminescence", "time": "48 h", "IC50": "0.85 µM"}
{"SMILES": "Cc1ccc(S(=O)(=O)n2cc(/C=N/NC(=O)Cc3ccccc3C(F)(F)F)c3ccccc32)cc1", "cell line": "MCF-10A", "technique": "MTT", "time": "48 h", "IC50": "> 50 µM"}
{"SMILES": "CC(=O)c1ccc2cc(S(=O)(=O)Nc3cccnc3)ccc2c1", "cell line": "MDCK", "technique": "neutral red", "time": "48 h", "IC50": "20.7 µM"}
{"SMILES": "Clc1ccc(-c2cc(CNc3cccc4cccnc34)on2)c(Cl)c1", "cell line": "K562", "technique": "MTS", "time": "72 h", "IC50": "33 µM"}
{"SMILES": "Nc1ccn([C@@H]2O[C@H](CO)[C@@H](O)C2(F)F)c(=O)n1", "cell line": "4T1", "technique": "MTT", "time": "48 h", "IC50": "3.37 mg/L"}
{"SMILES": "CC(=O)c1ccc2cc(S(=O)(=O)Nc3ccccc3C)ccc2c1", "cell line": "MDCK", "technique": "neutral red", "time": "48 h", "IC50": "21.8 µM"}
{"SMILES": "Cc1ccc(S(=O)(=O)n2cc(/C=N/NC(=O)c3ccc(Br)cc3)c3ccccc32)cc1", "cell line": "MCF-10A", "technique": "MTT", "time": "48 h", "IC50": "> 50 µM"}
{"SMILES": "COc1ccc2c(c1)/C(=N/NC(N)=S)C(=O)N2CCn1ncc2c(=O)[nH]cnc21", "cell line": "BALB/3T3 clone A31", "technique": "SRB", "time": "72 h", "IC50": "77.5 mg/L"}
{"SMILES": "FC(F)(F)c1ccc(-c2cc(COc3cc(C(F)(F)F)nc4ccccc34)on2)cc1", "cell line": "K562", "technique": "MTS", "time": "72 h", "IC50": "> 100 µM"}
{"SMILES": "Cc1ccc(S(=O)(=O)n2cc(/C=N/NC(=O)Cc3ccc(F)cc3F)c3ccccc32)cc1", "cell line": "MCF-10A", "technique": "MTT", "time": "48 h", "IC50": "> 50 µM"}
{"SMILES": "Nc1ncnc2c1ncn2CCN1C(=O)C(=O)c2cc(F)ccc21", "cell line": "BALB/3T3 clone A31", "technique": "SRB", "time": "72 h", "IC50": "47.2 mg/L"}
{"SMILES": "CCOC(=O)c1c(C)nc2ccc(-c3cccc(F)c3)cc2c1O", "cell line": "MCF-10A", "technique": "MTT", "time": "48 h", "IC50": "≥ 100 µM"}
{"SMILES": "COC[C@H](NC(=O)c1ccn(S(C)(=O)=O)c1)C(=O)Nc1nc(-c2cccc(N3C[C@@H](C)O[C@@H](C)C3)n2)cs1", "cell line": "VCaP", "technique": "ATP luminescence", "time": "7 days", "IC50": "0.0265 µM"}
{"SMILES": "Cc1ccc(S(=O)(=O)n2cc(/C=N/NC(=O)c3ccccc3)c3ccccc32)cc1", "cell line": "MCF-10A", "technique": "MTT", "time": "48 h", "IC50": "> 50 µM"}
{"SMILES": "O=c1cc(OCc2cc(-c3ccccc3)no2)c2ccccc2o1", "cell line": "K562", "technique": "MTS", "time": "72 h", "IC50": "> 100 µM"}
{"SMILES": "COc1ccc2c(c1)C(=O)C(=O)N2CCn1cnc2c(N)ncnc21", "cell line": "BALB/3T3 clone A31", "technique": "SRB", "time": "72 h", "IC50": "55.3 mg/L"}
{"SMILES": "CC(=O)c1ccc2cc(S(=O)(=O)Nc3ccccc3)ccc2c1", "cell line": "MDCK", "technique": "neutral red", "time": "48 h", "IC50": "90.9 µM"}
{"SMILES": "C/C(=C\\C(=O)N[C@H](C(=O)N1CCC[C@H]1C(=O)N(c1ccccc1)c1ccc(I)cc1)C(C)(C)C)c1ccc(OP(=O)(O)O)cc1", "cell line": "JHH7", "technique": "CCK-8", "IC50": "7.19 µM"}
{"SMILES": "CC(=O)O[C@@]12CO[C@@H]1C[C@H](O)[C@@]1(C)C(=O)[C@H](O)C3=C(C)[C@@H](OC(=O)[C@H](O)[C@@H](NC(=O)OC(C)(C)C)c4ccccc4)C[C@@](O)([C@@H](OC(=O)c4ccccc4)[C@H]21)C3(C)C", "cell line": "MCF-10A", "technique": "MTT", "time": "48 h", "IC50": "> 100 µM"}
{"SMILES": "CCCCC(=O)Nc1ccc(-c2ccc3ncn(CCC)c(=O)c3c2)cn1", "cell line": "human PBMC", "technique": "CCK-8", "time": "72 h", "IC50": "> 10 µM"}
{"SMILES": "Nc1ncnc2c1ncn2CCN1C(=O)C(=O)c2cc(Cl)ccc21", "cell line": "BALB/3T3 clone A31", "technique": "SRB", "time": "72 h", "IC50": "24.4 mg/L"}
{"SMILES": "Cc1ncsc1-c1ccc(CNC(=O)[C@@H]2C[C@@H](O)CN2C(=O)[C@@H](NC(=O)C2(F)CC2)C(C)(C)C)c(OCCOc2ccc(CN3CCN(c4cc(-c5ccccc5O)nnc4N)CC3)cc2)c1", "cell line": "VCaP", "technique": "ATP luminescence", "time": "7 days", "IC50": "0.0246 µM"}
